In ChEMBL document CHEMBL5137066, “Discovery of BLU-945, a Reversible, Potent, and Wild-Type-Sparing Next-Generation EGFR Mutant Inhibitor for Treatment-Resistant Non-Small-Cell Lung Cancer” (J Med Chem, 2022):

Assays:
[1] = Intrinsic clearance in human liver microsomes; type: ADME, Microsome; settings: for Microsomal intrinsic clearance: microsomes
[2] = biological target: T1, Epidermal growth factor receptor (Homo sapiens, UniProt P00533, L858R/T790M); assay: Inhibition of N-terminal GST tagged recombinant human EGFR L858R/T790M (669 to end residues) double mutant expressed in baculovirus infected Sf9 insect cells expression system using 5-FAM-EEPLYINSFPAKKK-CONH peptide as substrate preincubated for 10 mins followed by peptide substrate addition in presence of ATP
[3] = (§1) Inhibition of N-terminal GST tagged recombinant human EGFR L858R/T790M/C790S (668 to end residues) triple mutant expressed in baculovirus infected Sf9 insect cells using 5-FAM-EEPLYINSFPAKKK-CONH peptide as substrate preincubated for 10 mins followed by peptide substrate addition in presence of ATP
[4] = biological target: T2, Epidermal growth factor receptor (Homo sapiens, UniProt P00533); assay: Inhibition of N-terminal GST tagged recombinant wild type human EGFR expressed in baculovirus infected Sf9 insect cells expression system using 5-FAM-EEPLYINSFPAKKK-CONH peptide as substrate preincubated for 10 mins followed by peptide substrate addition in presence of ATP
[5] = biological target: T1, Epidermal growth factor receptor; assay: Inhibition of EGF stimulated EGFR L858R/T790M double mutant phosphorylation in human NCI-H1975 cells preincubated for 4 to 5 hrs followed by EGF stimulation for 10 mins by AlphaLISA method; type: cell-based
[6] = as §1, with “ex19del (746 to 750)/ L858R/C790S” for “L858R/T790M/C790S”, “cells expression system” for “cells”
[7] = Apparent permeability across apical to basolateral side in MDCK-MDR1 cells; type: ADME, cell-based, Canis lupus familiaris; settings: dog
[8] = Clearance in Sprague-Dawley rat at 1 mg/kg, iv; type: ADME, organism-based; settings: in vivo
How it was run: (§2)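 Sprague–Dawley rats (n = 3), single IV bolus of 1 mg/kg in 10% DMSO, 10% solutol, 80% of a 20% HP-β-CD solution (in water or in saline, depending on compound). Clearance is plasma clearance after the IV bolus.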

[9] = Half life in Sprague-Dawley rat at 1 mg/kg, iv; type: ADME, organism-based; settings: in vivo; how it was run: as §2
[10] = Oral bioavailability in Sprague-Dawley rat at 5 mg/kg; type: ADME, organism-based; settings: in vivo
How it was run: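 Sprague–Dawley rats (n = 3) received 1 mg/kg IV and 5 mg/kg PO. IV vehicle was 10% DMSO/10% solutol/80% (20% HP-β-CD). PO vehicle was a suspension in 20% solutol in 0.5% MC in water, or a solution matching the IV vehicle, depending on compound.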

[11] = Intrinsic clearance in human liver microsomes in presence of NADPH; type: ADME, Microsome
How it was run: (§3)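 Intrinsic clearance measured in isolated liver microsomes of each species with NADPH, expressed in μL/min/mg.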

[12] = Intrinsic clearance in rat liver microsomes in presence of NADPH; type: ADME, Microsome; how it was run: as §3
[13] = Intrinsic clearance in dog liver microsomes in presence of NADPH; type: ADME, Canis lupus familiaris, Microsome; how it was run: as §3
[14] = Intrinsic clearance in cynomolgus monkey liver microsomes in presence of NADPH; type: ADME, Macaca fascicularis, Microsome; how it was run: as §3
[15] = Intrinsic clearance in human hepatocytes assessed per million cells; type: ADME, cell-based, Hepatocyte
How it was run: (§4)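 Intrinsic clearance measured in isolated hepatocytes of each species, expressed in μL/min/million cells.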

[16] = Intrinsic clearance in rat hepatocytes assessed per million cells; type: ADME, cell-based, Hepatocyte; how it was run: as §4
[17] = Intrinsic clearance in dog hepatocytes assessed per million cells; type: ADME, cell-based, Canis lupus familiaris, Hepatocyte; how it was run: as §4
[18] = Clearance in cynomolgus monkey at 0.5 mg/kg,iv; type: ADME, organism-based, Macaca fascicularis; settings: in vivo
How it was run: (§5)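 Cynomolgus monkeys given a single IV bolus of 0.5 mg/kg in 5% DMSO + 5% kolliphor HS 15 + 90% saline. Clearance is plasma clearance after the bolus.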

[19] = Half life in cynomolgus monkey at 0.5 mg/kg, iv; type: ADME, organism-based, Macaca fascicularis; settings: in vivo; how it was run: as §5
[20] = biological target: T2, Epidermal growth factor receptor; assay: Inhibition of wild type EGFR in human A-431 cells preincubated for 4 to 5 hrs followed by EGF stimulation for 10 mins by AlphaLISA method; type: cell-based
[21] = Efflux ratio of apparent permeability in MDCK-MDR1 cells; type: ADME, cell-based, Canis lupus familiaris; settings: dog
[22] = Intrinsic clearance in cynomolgus monkey hepatocytes assessed per million cells; type: ADME, cell-based, Macaca fascicularis, Hepatocyte; how it was run: as §4
[23] = Unbound clearance in cynomolgus monkey assessed as clearance/free fraction ratio at 0.5 mg/kg, iv; type: ADME, organism-based, Macaca fascicularis; settings: in vivo
How it was run: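 Cynomolgus monkey, 0.5 mg/kg IV bolus in 5% DMSO/5% kolliphor HS 15/90% saline. Unbound clearance = in vivo plasma clearance divided by the free fraction. Free fraction comes from plasma protein binding measured by ultracentrifugation.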

T2 sequence (P00533 whole entry): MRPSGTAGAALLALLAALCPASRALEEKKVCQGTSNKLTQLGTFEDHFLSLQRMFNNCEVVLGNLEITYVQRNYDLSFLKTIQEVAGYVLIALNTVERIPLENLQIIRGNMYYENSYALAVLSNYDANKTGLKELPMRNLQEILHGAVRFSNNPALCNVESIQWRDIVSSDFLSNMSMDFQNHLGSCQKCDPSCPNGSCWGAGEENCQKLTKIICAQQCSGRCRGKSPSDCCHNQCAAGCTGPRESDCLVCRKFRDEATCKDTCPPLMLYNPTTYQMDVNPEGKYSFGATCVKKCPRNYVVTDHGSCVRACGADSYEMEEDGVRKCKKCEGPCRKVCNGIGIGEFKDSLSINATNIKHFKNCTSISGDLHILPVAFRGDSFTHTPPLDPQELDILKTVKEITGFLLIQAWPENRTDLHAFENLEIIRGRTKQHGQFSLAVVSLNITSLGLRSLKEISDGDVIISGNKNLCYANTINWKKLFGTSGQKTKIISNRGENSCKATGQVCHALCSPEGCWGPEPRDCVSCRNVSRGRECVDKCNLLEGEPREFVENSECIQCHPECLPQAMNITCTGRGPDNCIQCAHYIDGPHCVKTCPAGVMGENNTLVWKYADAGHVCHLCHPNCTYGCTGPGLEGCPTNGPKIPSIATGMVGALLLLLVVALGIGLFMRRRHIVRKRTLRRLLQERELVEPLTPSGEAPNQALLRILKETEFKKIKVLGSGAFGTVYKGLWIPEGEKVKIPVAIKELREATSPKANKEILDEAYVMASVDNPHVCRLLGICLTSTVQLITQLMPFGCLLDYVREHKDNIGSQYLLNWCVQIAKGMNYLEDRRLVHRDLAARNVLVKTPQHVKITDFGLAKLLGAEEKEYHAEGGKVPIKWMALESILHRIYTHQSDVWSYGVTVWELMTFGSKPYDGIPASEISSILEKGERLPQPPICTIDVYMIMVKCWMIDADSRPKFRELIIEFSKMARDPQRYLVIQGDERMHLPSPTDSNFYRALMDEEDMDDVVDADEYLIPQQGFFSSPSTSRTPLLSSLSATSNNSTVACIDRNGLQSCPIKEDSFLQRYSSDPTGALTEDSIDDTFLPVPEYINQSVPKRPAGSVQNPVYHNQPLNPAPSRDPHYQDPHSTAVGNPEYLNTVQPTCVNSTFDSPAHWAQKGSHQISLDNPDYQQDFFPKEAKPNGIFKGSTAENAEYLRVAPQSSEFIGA
T1 sequence (P00533 25-1210 T790M/L858R limits assumed): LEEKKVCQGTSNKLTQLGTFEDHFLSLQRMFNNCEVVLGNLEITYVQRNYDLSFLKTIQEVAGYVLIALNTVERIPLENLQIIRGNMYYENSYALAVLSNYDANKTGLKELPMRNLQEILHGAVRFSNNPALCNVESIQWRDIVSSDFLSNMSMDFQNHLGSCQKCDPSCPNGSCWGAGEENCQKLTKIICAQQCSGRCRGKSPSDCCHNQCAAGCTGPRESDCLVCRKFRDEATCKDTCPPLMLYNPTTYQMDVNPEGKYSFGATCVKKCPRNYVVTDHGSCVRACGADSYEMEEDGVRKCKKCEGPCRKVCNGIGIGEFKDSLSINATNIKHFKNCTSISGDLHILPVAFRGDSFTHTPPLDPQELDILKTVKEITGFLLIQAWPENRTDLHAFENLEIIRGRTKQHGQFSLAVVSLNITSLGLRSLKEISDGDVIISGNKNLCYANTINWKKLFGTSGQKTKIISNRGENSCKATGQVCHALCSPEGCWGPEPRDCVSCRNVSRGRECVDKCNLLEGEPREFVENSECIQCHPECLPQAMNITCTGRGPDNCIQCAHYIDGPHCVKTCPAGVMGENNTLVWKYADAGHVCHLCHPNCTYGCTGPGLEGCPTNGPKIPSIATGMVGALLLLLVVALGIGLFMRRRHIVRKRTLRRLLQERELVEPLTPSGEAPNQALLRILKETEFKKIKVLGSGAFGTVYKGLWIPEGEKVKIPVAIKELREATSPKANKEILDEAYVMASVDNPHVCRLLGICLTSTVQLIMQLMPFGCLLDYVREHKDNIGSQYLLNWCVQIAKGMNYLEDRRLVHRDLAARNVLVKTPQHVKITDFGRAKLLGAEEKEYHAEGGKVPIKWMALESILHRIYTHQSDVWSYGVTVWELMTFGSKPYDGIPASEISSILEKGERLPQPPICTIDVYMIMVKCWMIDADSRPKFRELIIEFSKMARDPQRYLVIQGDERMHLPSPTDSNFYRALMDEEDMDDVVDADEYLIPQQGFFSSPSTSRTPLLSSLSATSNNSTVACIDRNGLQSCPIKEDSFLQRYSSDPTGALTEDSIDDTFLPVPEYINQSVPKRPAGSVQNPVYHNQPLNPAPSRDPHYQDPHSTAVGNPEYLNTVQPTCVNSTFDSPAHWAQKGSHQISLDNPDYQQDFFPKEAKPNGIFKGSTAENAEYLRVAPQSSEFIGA

Structure (SMILES)	Microsomal intrinsic clearance [1] [µL/min/mg]	IC50 [2] [µM]	IC50 [3] [µM]	IC50 [4] [µM]	IC50 [5] [µM]	IC50 [6] [µM]	IC50 [20] [µM]	also measured
CC(C)c1cnc(N2CC(C(=O)N(C)C)C2)c2cnc(Nc3ccnc(N4CC[C@@H](O)[C@@](C)(F)C4)n3)cc12	102	–	–	–	–	–	–	–
CC(C)c1ncc(N2C[C@H](O)[C@H]2C)c2cnc(Nc3ccnc(N4CC[C@@H](O)[C@@](C)(F)C4)n3)cc12	45	0.0018	0.01	4.19	0.013	0.0081	–	–
CC(C)c1ccc(N2CC(CS(C)(=O)=O)C2)c2cnc(Nc3ccnc(N4CC[C@@H](O)[C@@](C)(F)C4)n3)cc12	–	–	–	–	–	–	–	Papp [7]: 17 10^-6 cm/s; clearance [8]: 20 mL/min/kg; half-life [9]: 3 h; F [10]: 85%
CNC(=O)C1CN(c2ncc(C(C)C)c3cc(Nc4ccnc(N5CC[C@@H](O)[C@@](C)(F)C5)n4)ncc23)C1	–	0.001	0.0011	–	0.032	0.0034	–	–
CC(C)c1cnc(N2CC[C@@H]2C)c2cnc(Nc3ccnc(N4CC[C@@H](O)[C@@](C)(F)C4)n3)cc12	–	0.106	0.113	–	0.21	0.11	–	–
CC(C)c1ccc(N2C[C@H](CS(C)(=O)=O)[C@H]2C)c2cnc(Nc3ccnc(N4CC[C@@H](O)[C@@](C)(F)C4)n3)cc12	–	–	–	–	–	–	–	Papp [7]: 9 10^-6 cm/s; clearance [8]: 25 mL/min/kg; half-life [9]: 1.3 h; F [10]: 50%; CLH [11]: 7.2 µL/min/mg; CLH [12]: 43 µL/min/mg; CLH [13]: 20 µL/min/mg; CLH [14]: 55 µL/min/mg; CLH [15]: 41 µL/min; CLH [16]: 33 µL/min; CLH [17]: 21 µL/min; clearance [18]: 31.8 mL/min/kg; half-life [19]: 2.9 h
CC(C)c1ccc(N2C[C@H](O)[C@H]2C)c2cnc(Nc3ccnc(N4CC[C@@H](O)[C@@](C)(F)C4)n3)cc12	17	0.0005	0.0075	2.22	0.019	0.0055	–	–
CC(C)c1cnc(N2C[C@H](O)[C@H]2C)c2cnc(Nc3ccnc(N4CC[C@@H](O)[C@@](C)(F)C4)n3)cc12	25	–	–	–	–	–	–	–
CC(C)c1ccc(N2C[C@H](CS(C)(=O)=O)[C@H]2C)c2cnc(Nc3ccnc(N4CC[C@@](C)(O)[C@@H](F)C4)n3)cc12	–	0.0004	0.0005	1.09	0.0038	–	1.21	Papp [7]: 5 10^-6 cm/s; efflux ratio [21]: 3; CLH [11]: 5.1 µL/min/mg; CLH [14]: 23 µL/min/mg; CLH [15]: 3.2 µL/min; CLH [22]: 1.5 uL/min/10^6 cells; clearance [18]: 8.8 mL/min/kg; Ratio [23]: 170; half-life [19]: 4.8 h
CNc1ncc(C(C)C)c2cc(Nc3ccnc(N4CC[C@@H](O)[C@@H](F)C4)n3)ncc12	–	0.05	0.046	> 10	0.067	–	> 25	microsomal CLint ([1]; liver microsomes, read-out: CLH): 19.1 µL/min/mg
CC(C)c1cnc(N2CC[C@H]2C)c2cnc(Nc3ccnc(N4CC[C@@H](O)[C@@](C)(F)C4)n3)cc12	80	0.0003	–	7.29	0.007	0.0008	9.96	–
CC(C)c1cnc(N2C[C@H](CS(C)(=O)=O)[C@H]2C)c2cnc(Nc3ccnc(N4CC[C@@H](O)[C@@](C)(F)C4)n3)cc12	–	0.0002	–	0.27	0.0017	–	0.781	Papp [7]: 5 10^-6 cm/s; efflux ratio [21]: 16
CC(C)c1cnc(N2CCC2)c2cnc(Nc3ccnc(N4CC[C@@H](O)[C@@](C)(F)C4)n3)cc12	106	0.0021	0.012	–	0.02	0.0091	8.67	–
CC(C)c1cnc(N2CC(CS(C)(=O)=O)C2)c2cnc(Nc3ccnc(N4CC[C@@H](O)[C@@](C)(F)C4)n3)cc12	9.6	–	–	–	–	–	–	clearance [8]: 67 mL/min/kg; half-life [9]: 1.6 h; F [10]: 2%
CC(C)c1ncc(N2CC[C@H]2C)c2cnc(Nc3ccnc(N4CC[C@@H](O)[C@@](C)(F)C4)n3)cc12	159	0.0022	0.009	3.42	0.023	0.006	–	–
CNC(=O)c1cnc(Nc2ccnc(N3CCC(O)CC3)n2)cc1NC(C)C	4	0.29	0.266	> 10	0.914	–	> 25	–
CC(C)c1cnc(N2CC(O)C2)c2cnc(Nc3ccnc(N4CC[C@@H](O)[C@@](C)(F)C4)n3)cc12	43	0.0036	0.011	5.52	0.041	0.0081	–	–
CO[C@@H]1[C@H](O)CN(c2nccc(Nc3cc4c(C(C)C)ccc(N5C[C@H](CS(C)(=O)=O)[C@H]5C)c4cn3)n2)CC1(F)F	–	0.0007	–	0.81	0.0026	–	0.191	Papp [7]: 8 10^-6 cm/s; efflux ratio [21]: 2; CLH [11]: 19 µL/min/mg; CLH [14]: 25 µL/min/mg; CLH [15]: 16 µL/min; CLH [22]: 49 uL/min/10^6 cells; clearance [18]: 9.1 mL/min/kg; Ratio [23]: 294; half-life [19]: 4.5 h
COCC1CN(c2ncc(C(C)C)c3cc(Nc4ccnc(N5CC[C@@H](O)[C@@](C)(F)C5)n4)ncc23)C1	–	0.011	0.025	–	0.04	0.024	–	–
CNc1ncc(C(C)C)c2cc(Nc3ccnc(N4CC[C@@H](O)[C@@](C)(F)C4)n3)ncc12	31	–	–	–	–	–	–	–
CC[C@]1(F)CN(c2nccc(Nc3cc4c(C(C)C)ccc(N5C[C@H](CS(C)(=O)=O)[C@H]5C)c4cn3)n2)CC[C@H]1O	–	0.0005	0.0004	0.761	0.0018	–	0.709	Papp [7]: 6 10^-6 cm/s; efflux ratio [21]: 4; CLH [11]: 5.9 µL/min/mg; CLH [14]: 192 µL/min/mg; CLH [15]: 48 µL/min; CLH [22]: 204 uL/min/10^6 cells
CC(C)c1cnc(N2CC(C#N)C2)c2cnc(Nc3ccnc(N4CC[C@@H](O)[C@@](C)(F)C4)n3)cc12	85	–	0.0053	3.4	0.017	0.0048	–	–
COC1CN(c2ncc(C(C)C)c3cc(Nc4ccnc(N5CC[C@@H](O)[C@@](C)(F)C5)n4)ncc23)C1	91	0.0034	0.0072	–	0.024	0.0063	–	–
CC(C)c1nnc(N2CC[C@H]2C)c2cnc(Nc3ccnc(N4CC[C@@H](O)[C@@](C)(F)C4)n3)cc12	96	0.016	0.0127	8.17	0.025	0.0096	–	–
CC(C)c1cnc(N2CCCC2)c2cnc(Nc3ccnc(N4CC[C@@H](O)[C@@](C)(F)C4)n3)cc12	65	–	0.0215	–	0.052	0.023	–	–
CNC(=O)c1cnc(Nc2ccnc(N3CC[C@@H](O)[C@@H](F)C3)n2)cc1NC(C)C	9.1	0.099	0.105	> 10	0.42	–	> 25	–
